# According to ChEMBL document CHEMBL3797060, “Discovery of 5-Chloro-1-(5-chloro-2-(methylsulfonyl)benzyl)-2-imino-1,2-dihydropyridine-3-carboxamide (TAK-259) as a Novel, Selective, and Orally Active α1D Adrenoceptor Antagonist with Antiurinary Frequency Effects: Reducing Human Ether-a-go-go-Related Gene (hERG) Liabilities” (J Med Chem, 2016):
# Key:
# [1] = target: T1, Alpha-1D adrenergic receptor (Homo sapiens, UniProt P25100); test: Displacement of 7-methoxy-[3H]-prazosin from human alpha1D adrenergic receptor expressed in CHO-K1 cell membranes incubated for 60 mins by liquid scintillation counting analysis
# T1 sequence (P25100 whole entry): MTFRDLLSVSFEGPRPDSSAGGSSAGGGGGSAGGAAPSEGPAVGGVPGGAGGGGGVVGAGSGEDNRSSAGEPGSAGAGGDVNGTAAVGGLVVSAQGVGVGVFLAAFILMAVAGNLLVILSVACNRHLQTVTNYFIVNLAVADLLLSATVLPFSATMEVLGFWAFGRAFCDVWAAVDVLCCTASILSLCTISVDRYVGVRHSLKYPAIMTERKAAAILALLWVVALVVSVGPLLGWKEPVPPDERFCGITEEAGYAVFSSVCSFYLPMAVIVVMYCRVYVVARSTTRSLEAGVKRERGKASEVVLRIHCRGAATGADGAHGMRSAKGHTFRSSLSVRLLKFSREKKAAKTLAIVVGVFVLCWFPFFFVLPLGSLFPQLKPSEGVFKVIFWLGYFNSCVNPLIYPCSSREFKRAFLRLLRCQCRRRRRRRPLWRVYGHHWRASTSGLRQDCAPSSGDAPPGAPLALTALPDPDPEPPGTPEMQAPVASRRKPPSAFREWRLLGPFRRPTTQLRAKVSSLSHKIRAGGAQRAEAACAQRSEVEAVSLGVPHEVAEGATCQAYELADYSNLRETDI
# Procedure, shortened: (§1)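 CHO-K1 stable-line membranes (10 µg protein), 2.5 nmol/L ligand, Tris-HCl pH 7.5 with MgCl2, EDTA and 0.5% BSA, 12 compound concentrations, room temperature. Filtered and counted; nonspecific binding with 10 µmol/L phentolamine. IC50 by logistic regression, converted to Ki by Cheng-Prusoff with Kd 0.93 (α1A), 0.35 (α1B), 0.26 (α1D) nmol/L. Triplicate mean, 95% CI.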
# hERG (KCNH2) = hERG (KCNH2) (Homo sapiens, UniProt Q12809); test: Inhibition of human ERG channel expressed in CHO cells assessed as peak tail current at 10 uM incubated for 5 mins by patch-clamp assay; format: cell-based; conditions: CHO cells expressing human ERG channel
# Procedure, shortened: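 CHO cells stably expressing hERG, grown at 32 °C, 5% CO2 in Ham's F-12 with 10% FBS and 500 µg/mL Geneticin. Population patch clamp with PBS (Ca/Mg) outside, KCl/MgCl2/EGTA/HEPES pH 7.3 inside, amphotericin B perforation. Holding −80 mV, step to 40 mV 2 s, then −50 mV 2 s. Peak tail current taken before and after 5 min compound exposure, inhibition = 100 − post/pre×100, n = 3 or 4.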
# [2] = AUC in rat at 1 mg/kg, po administered via cassette dosing by LC/MS/MS analysis; format: ADME, organism-based; conditions: in vivo
# Procedure, shortened: (§2)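 Fed rats dosed orally at 1 mg/kg as 0.5% methylcellulose suspension by cassette dosing; bioavailability also uses an iv arm of 0.1 mg/kg in DMA/1,3-butanediol (1:1). Plasma obtained from blood by centrifugation, deproteinized, and measured by LC/MS/MS. Values are averages of three rats.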
# Urinary bladder = test: Inhibition of (R)-(-)-phenylephrine hydrochloride-induced contractions in Wistar rat bladder with outlet obstruction treated every 30 minutes post (R)-(-)-phenylephrine hydrochloride challenge; format: functional; conditions: for IC30: 0.5 h
# [3] = Volume of distribution at steady state in rat at 0.1 mg/kg, iv administered via cassette dosing by LC/MS/MS analysis; format: ADME, organism-based; conditions: in vivo, read-out: Vdss
# Procedure, shortened: (§3)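 Cassette dosing iv at 0.1 mg/kg in DMA/1,3-butanediol (1:1) to fed rats. Blood collected after dosing and centrifuged to plasma, which was deproteinized and centrifuged; supernatant concentrations measured by LC/MS/MS.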
# [4] = Oral bioavailability in rat at 1 mg/kg administered via cassette dosing by LC/MS/MS analysis; format: ADME, organism-based; conditions: in vivo; procedure, shortened: as §2
# Homo sapiens [5] = species: Homo sapiens; test: Selectivity ratio of Ki for human alpha1A adrenergic receptor to Ki for human alpha1D adrenergic receptor
# Procedure, shortened: (§4)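 Membranes from CHO-K1 cells stably expressing human α1A, α1B or α1D receptors (10 µg protein) incubated 60 min at room temperature with 2.5 nmol/L 7-methoxy[3H]-prazosin and 12 compound concentrations in Tris-HCl pH 7.5 buffer with MgCl2, EDTA, 0.5% BSA. Bound counts taken after filtration; nonspecific binding defined with 10 µmol/L phentolamine.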
# Rattus norvegicus [6] = test: Inhibition of nonvoiding contractions during urinary storage phase in iv dosed Wistar rat with bladder outlet obstruction after 10 mins by cystometrogram; format: functional; conditions: for ED50: read-out: ID50 (the source's name)
# [7] = Mean residence time in rat at 1 mg/kg, po administered via cassette dosing by LC/MS/MS analysis; format: ADME, organism-based; conditions: in vivo; procedure, shortened: as §2
# [8] = Cmax in rat at 1 mg/kg, po administered via cassette dosing by LC/MS/MS analysis; format: ADME, organism-based; parameters: dose 1 mg/kg, route oral; conditions: in vivo; procedure, shortened: as §2
# Rattus norvegicus [9] = test: Reduction of urinary frequency in po dosed Sprague-Dawley rat with cyclophosphamide-induced cystitis assessed as increased voiding intervals administered at voiding intervals less <7.2 mins measured after 5 to 35 mins by cystometrogram; format: functional; conditions: Urine, read-out: MED
# Homo sapiens [10] = species: Homo sapiens; test: Selectivity ratio of Ki for human alpha1B adrenergic receptor to Ki for human alpha1D adrenergic receptor; procedure, shortened: as §4
# [11] = Total clearance in rat at 0.1 mg/kg, iv administered via cassette dosing by LC/MS/MS analysis; format: ADME, organism-based; conditions: in vivo; procedure, shortened: as §3
# [12] = target: T2, 5-hydroxytryptamine receptor 1A (Homo sapiens, UniProt P08908); test: Inhibition of 5-HT 1A receptor (unknown origin)
# T2 sequence (P08908 whole entry): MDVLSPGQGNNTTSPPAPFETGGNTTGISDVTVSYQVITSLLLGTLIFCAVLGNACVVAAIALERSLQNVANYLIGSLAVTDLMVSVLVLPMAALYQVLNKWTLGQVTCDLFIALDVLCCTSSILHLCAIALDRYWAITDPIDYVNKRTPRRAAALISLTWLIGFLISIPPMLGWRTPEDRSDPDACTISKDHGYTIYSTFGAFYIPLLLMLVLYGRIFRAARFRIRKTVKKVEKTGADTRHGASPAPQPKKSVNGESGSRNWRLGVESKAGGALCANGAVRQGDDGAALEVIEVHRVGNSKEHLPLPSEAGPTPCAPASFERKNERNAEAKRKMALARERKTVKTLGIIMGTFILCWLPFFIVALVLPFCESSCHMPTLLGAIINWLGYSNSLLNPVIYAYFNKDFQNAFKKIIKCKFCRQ
# [13] = target: T3, Alpha-1A adrenergic receptor (Homo sapiens, UniProt P35348); test: Displacement of 7-methoxy-[3H]-prazosin from human alpha1A adrenergic receptor expressed in CHO-K1 cell membranes incubated for 60 mins by liquid scintillation counting analysis; procedure, shortened: as §1
# T3 sequence (P35348 whole entry): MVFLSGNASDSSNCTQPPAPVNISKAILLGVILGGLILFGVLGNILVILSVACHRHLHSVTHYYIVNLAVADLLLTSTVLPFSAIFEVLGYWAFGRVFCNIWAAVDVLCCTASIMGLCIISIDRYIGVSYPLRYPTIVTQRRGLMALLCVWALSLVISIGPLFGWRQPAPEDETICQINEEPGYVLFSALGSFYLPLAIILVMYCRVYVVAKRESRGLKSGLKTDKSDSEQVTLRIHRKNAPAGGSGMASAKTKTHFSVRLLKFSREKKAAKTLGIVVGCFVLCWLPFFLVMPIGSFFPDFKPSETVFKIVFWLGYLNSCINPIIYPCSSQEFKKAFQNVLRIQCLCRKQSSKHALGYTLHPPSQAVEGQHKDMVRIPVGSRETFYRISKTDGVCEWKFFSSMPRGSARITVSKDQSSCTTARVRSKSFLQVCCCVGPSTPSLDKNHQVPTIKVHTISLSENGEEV
# [14] = target: T4, Alpha-1B adrenergic receptor (Homo sapiens, UniProt P35368); test: Displacement of 7-methoxy-[3H]-prazosin from human alpha1B adrenergic receptor expressed in CHO-K1 cell membranes incubated for 60 mins by liquid scintillation counting analysis; procedure, shortened: as §1
# T4 sequence (P35368 whole entry): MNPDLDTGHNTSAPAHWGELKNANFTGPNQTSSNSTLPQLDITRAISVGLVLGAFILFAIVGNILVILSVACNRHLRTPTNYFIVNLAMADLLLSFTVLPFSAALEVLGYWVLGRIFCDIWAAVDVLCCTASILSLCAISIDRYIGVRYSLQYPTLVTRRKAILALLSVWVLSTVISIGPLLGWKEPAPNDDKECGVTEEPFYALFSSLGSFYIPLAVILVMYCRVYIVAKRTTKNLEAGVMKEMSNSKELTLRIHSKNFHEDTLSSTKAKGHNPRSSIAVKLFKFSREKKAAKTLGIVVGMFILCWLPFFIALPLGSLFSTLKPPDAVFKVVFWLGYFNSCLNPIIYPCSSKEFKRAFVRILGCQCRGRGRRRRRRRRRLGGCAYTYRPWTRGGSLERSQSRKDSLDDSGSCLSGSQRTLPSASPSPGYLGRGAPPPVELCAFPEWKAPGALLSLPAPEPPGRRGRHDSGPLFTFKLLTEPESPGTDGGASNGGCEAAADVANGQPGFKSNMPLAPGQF
# Sequence of hERG (KCNH2) (Q12809 whole entry): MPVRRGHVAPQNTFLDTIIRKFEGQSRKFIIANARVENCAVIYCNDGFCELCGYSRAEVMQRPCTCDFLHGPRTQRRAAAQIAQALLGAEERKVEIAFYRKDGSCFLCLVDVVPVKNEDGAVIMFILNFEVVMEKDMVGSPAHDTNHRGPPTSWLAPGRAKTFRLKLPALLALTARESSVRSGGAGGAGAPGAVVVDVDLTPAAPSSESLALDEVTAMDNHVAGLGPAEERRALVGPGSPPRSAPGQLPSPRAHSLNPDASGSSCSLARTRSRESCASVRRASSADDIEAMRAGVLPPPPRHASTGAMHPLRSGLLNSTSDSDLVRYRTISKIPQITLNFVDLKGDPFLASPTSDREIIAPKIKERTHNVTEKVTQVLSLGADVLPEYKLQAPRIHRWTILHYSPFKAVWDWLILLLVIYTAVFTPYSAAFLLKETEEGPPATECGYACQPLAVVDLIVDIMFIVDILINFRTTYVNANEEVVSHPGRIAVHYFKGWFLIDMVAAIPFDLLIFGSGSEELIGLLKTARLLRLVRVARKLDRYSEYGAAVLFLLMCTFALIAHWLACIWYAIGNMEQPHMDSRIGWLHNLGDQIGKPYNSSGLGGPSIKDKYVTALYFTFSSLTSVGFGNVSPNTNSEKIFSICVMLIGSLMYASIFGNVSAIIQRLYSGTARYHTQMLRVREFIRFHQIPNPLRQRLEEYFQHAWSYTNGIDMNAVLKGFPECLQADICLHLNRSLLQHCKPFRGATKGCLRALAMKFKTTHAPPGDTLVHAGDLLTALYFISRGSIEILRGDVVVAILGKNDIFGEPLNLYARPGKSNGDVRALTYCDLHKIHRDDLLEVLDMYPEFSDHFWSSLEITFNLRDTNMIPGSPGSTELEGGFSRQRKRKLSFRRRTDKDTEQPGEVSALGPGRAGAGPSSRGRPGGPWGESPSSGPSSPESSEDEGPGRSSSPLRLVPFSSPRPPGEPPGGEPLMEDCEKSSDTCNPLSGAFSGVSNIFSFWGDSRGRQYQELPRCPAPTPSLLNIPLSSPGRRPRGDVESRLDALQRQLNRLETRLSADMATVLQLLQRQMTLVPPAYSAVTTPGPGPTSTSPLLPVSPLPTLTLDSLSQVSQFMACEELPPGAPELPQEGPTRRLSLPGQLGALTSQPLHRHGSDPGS
compound,measurement,setting,value
CC(c1cccc(Cl)c1)n1cc(Cl)cc(C(N)=O)c1=N (stereo not drawn),Ki,[1],0.66 nM
same,"inhibition at 5 min, 10 µM",hERG (KCNH2),48%
N=c1c(C(N)=O)cc(Cl)cn1-c1ccccc1,Ki,[1],> 940 nM
C[C@H](c1cccc(C#N)c1)n1cc(Cl)cc(C(N)=O)c1=N [(R)-9s],AUC,[2],368 ng·h/mL
same,inhibition,Urinary bladder,Dose-dependent effect
same,IC30,Urinary bladder,15 nM
same,Vd,[3],4.68 L/kg
same,bioavailability,[4],86%
same,Ratio Ki,Homo sapiens [5],> 1700
same,inhibition,Rattus norvegicus [6],Dose-dependent effect
same,ED50,Rattus norvegicus [6],4.4 µg/kg
same,MRT,[7],3.14 h
same,Ki,[1],1.6 nM
same,Cmax,[8],142 ng/mL
same,"inhibition at 5 min, 10 µM",hERG (KCNH2),25%
same,minimal effective dose,Rattus norvegicus [9],10 µg/kg
same,Ratio Ki,Homo sapiens [10],> 750
same,clearance,[11],39.2 mL/min/kg
CS(=O)(=O)c1cccc(Cn2cc(Cl)cc(C(N)=O)c2=N)c1,Ki,[1],52 nM
CN(C)C(=O)c1cc(Cl)cn(Cc2ccccc2)c1=N,Ki,[1],> 940 nM
N=c1c(C(N)=O)cc(Cl)cn1Cc1cccc(Cl)c1,Ki,[1],2.6 nM
same,"inhibition at 5 min, 10 µM",hERG (KCNH2),47%
C[C@@H](c1cccc(C#N)c1)n1cc(Cl)cc(C(N)=O)c1=N [(S)-9s],Ki,[1],130 nM
same,"inhibition at 5 min, 10 µM",hERG (KCNH2),57%
CC(c1cccc(S(C)(=O)=O)c1)n1cc(Cl)cc(C(N)=O)c1=N (stereo not drawn),Ki,[1],15 nM
same,"inhibition at 5 min, 10 µM",hERG (KCNH2),19%
N=c1c(C(N)=O)cc(Cl)cn1Cc1ccccc1,IC50,[12],> 1000 nM
same,Ki,[1],30 nM
same,Ki,[13],> 2700 nM
same,Ki,[14],> 1200 nM
CS(=O)(=O)c1ccc(Cn2cc(Cl)cc(C(N)=O)c2=N)cc1Cl,Ki,[1],9.4 nM
same,"inhibition at 5 min, 10 µM",hERG (KCNH2),13%
N=c1c(C(N)=O)cc(Br)cn1Cc1ccccc1,Ki,[1],160 nM
N=c1c(C(N)=O)cc(Cl)cn1CCc1ccccc1,Ki,[1],16 nM
N=c1c(C(N)=O)cc(Cl)cn1Cc1cc(Cl)cc(C(N)=O)c1,AUC,[2],10.8 ng·h/mL
same,Vd,[3],3.21 L/kg
same,bioavailability,[4],3%
same,Ratio Ki,Homo sapiens [5],> 730
same,MRT,[7],2.47 h
same,Ki,[1],3.7 nM
same,Cmax,[8],3.2 ng/mL
same,"inhibition at 5 min, 10 µM",hERG (KCNH2),13%
same,Ratio Ki,Homo sapiens [10],> 320
same,clearance,[11],47.2 mL/min/kg
CC(c1cccc(C#N)c1)n1cc(Cl)cc(C(N)=O)c1=N (stereo not drawn),Ki,[1],3.4 nM
same,"inhibition at 5 min, 10 µM",hERG (KCNH2),32%
Cc1cccc(Cn2cc(Cl)cc(C(N)=O)c2=N)c1,Ki,[1],7.5 nM
N#Cc1cccc(Cn2cc(Cl)cc(C(N)=O)c2=N)c1,Ki,[1],10 nM
CS(=O)(=O)c1ccc(Cl)cc1Cn1cc(Cl)cc(C(N)=O)c1=N,AUC,[2],358 ng·h/mL
same,inhibition,Urinary bladder,Dose-dependent effect
same,IC30,Urinary bladder,12 nM
same,Vd,[3],4.43 L/kg
same,bioavailability,[4],84.5%
same,Ratio Ki,Homo sapiens [5],200
same,inhibition,Rattus norvegicus [6],Dose-dependent effect
same,ED50,Rattus norvegicus [6],1.3 µg/kg
same,MRT,[7],4.53 h
same,Ki,[1],1.1 nM
same,Cmax,[8],60.2 ng/mL
same,"inhibition at 5 min, 10 µM",hERG (KCNH2),16%
same,minimal effective dose,Rattus norvegicus [9],10 µg/kg
same,Ratio Ki,Homo sapiens [10],800
same,clearance,[11],39.9 mL/min/kg
